Experimental data: ChEMBL document CHEMBL3992532, “Structure-Based Design of Macrocyclic Factor XIa Inhibitors: Discovery of the Macrocyclic Amide Linker” (J Med Chem, 2017)

Assays:
Coagulation factor XI [1] = molecular target: T1, Coagulation factor XI (Homo sapiens, UniProt P03951); assay: Inhibition of human coagulation factor 11a using pyroGlu-Pro-Arg-pNA as substrate after 10 to 120 mins at 37 degC by spectrophotometric method
Summary of the method: (§1)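 Purified human proteases, 37 °C; reaction started by adding enzyme to substrate (up to 4× Km) ± inhibitor; compound from DMSO, 1% DMSO final except where noted. […] Buffers: FXIa, chymotrypsin, tPA, plasmin, urokinase in 50 mM HEPES pH 7.4, 145 mM NaCl, 5 mM KCl, 0.1% PEG 8000; FXa, thrombin, trypsin, plasma kallikrein, aPC in 100 mM Na phosphate pH 7.4, 200 mM NaCl, 0.5% PEG 8000; FIXa in 50 mM Tris pH 7.4, 100 mM NaCl, 5 mM CaCl2, 0.5% PEG 8000, 2% DMSO.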

Plasma = assay: Anticoagulant activity in human plasma assessed as concentration required to produce 50% increase in activated partial thromboplastin time; format: functional
Summary of the method: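 Citrated (one-tenth volume 0.11 M) plasma from healthy volunteers, spun 2,000 g 10 min, kept on ice; 10 mM DMSO stock diluted in plasma, up to 7 concentrations; aPTT on automated coagulometer, duplicates as mean ratio to baseline; EC1.5x (50% prolongation) by linear interpolation, as total plasma concentration.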

[2] = Half life in human liver microsomes; format: ADME, microsome
Coagulation factor XI [3] = molecular target: T1, Coagulation factor XI; assay: Inhibition of human coagulation factor 11a using pyroGlu-Pro-Arg-pNA as substrate after 10 to 120 mins at 25 degC by spectrophotometric method
Coagulation factor VII = molecular target: T2, Coagulation factor VII (Homo sapiens, UniProt P08709); assay: Inhibition of human coagulation factor 7a using H-(D)-Ile-Pro-Arg-pNA as substrate after 10 to 120 mins at 25 degC by spectrophotometric method
T2 sequence (P08709 whole entry): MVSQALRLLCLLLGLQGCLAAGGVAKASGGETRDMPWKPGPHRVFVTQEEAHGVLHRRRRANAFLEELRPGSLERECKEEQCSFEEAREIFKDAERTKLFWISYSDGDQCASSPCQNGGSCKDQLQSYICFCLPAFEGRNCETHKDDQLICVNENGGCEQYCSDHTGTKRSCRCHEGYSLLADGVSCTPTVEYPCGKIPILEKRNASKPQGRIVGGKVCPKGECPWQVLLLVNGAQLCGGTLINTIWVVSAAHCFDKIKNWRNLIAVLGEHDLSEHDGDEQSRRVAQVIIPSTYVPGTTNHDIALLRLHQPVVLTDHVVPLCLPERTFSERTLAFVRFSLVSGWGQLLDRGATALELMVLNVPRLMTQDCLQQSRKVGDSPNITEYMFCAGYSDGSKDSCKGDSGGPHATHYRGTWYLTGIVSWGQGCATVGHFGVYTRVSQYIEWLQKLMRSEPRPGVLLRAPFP

Coagulation factor IX = Coagulation factor IX (Homo sapiens, UniProt P00740); assay: Inhibition of human coagulation factor 9a using methylsulfonyl-D-cyclohexylglycyl-Gly-Arg-AMC as substrate after 10 to 120 mins at 37 degC by spectrophotometric method; summary of the method: as §1
Coagulation factor X = Coagulation factor X (Homo sapiens, UniProt P00742); assay: Inhibition of human coagulation factor 10a using N-benzoyl-Ile-Glu-(OH,OMe)-Gly-Arg-pNA as substrate after 10 to 120 mins at 37 degC by spectrophotometric method; summary of the method: as §1
Coagulation factor XII = molecular target: T3, Coagulation factor XII (Homo sapiens, UniProt P00748); assay: Inhibition of human coagulation factor 12a using H-(D)-CHT-Gly-Arg-pNA as substrate after 10 to 120 mins at 25 degC by spectrophotometric method
T3 sequence (P00748 whole entry): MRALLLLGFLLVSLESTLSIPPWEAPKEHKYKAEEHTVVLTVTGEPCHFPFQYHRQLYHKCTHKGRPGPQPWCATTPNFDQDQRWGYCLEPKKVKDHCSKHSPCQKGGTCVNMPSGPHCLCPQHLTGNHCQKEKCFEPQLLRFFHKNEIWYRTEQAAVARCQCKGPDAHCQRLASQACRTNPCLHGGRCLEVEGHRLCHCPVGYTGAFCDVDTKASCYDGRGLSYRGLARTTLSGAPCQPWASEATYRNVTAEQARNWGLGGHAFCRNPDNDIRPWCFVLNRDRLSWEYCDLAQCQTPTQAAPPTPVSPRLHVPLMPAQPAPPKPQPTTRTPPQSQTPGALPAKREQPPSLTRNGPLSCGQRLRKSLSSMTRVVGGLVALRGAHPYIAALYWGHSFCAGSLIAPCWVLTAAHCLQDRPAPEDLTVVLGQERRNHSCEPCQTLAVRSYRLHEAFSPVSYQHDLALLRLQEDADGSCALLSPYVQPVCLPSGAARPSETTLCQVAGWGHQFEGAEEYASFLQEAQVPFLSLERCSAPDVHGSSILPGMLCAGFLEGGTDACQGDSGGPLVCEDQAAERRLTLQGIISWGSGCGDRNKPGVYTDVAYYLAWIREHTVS

Prothrombin = Prothrombin (Homo sapiens, UniProt P00734); assay: Inhibition of human thrombin using pyroGlu-Pro-Arg-pNA as substrate after 10 to 120 mins at 37 degC by spectrophotometric method; summary of the method: as §1
[4] = Inhibition of human trypsin using N-benzoyl-Ile-Glu-(OH,OMe)-Gly-Arg-pNA as substrate after 10 to 120 mins at 37 degC by spectrophotometric method; summary of the method: as §1
Plasma kallikrein = Plasma kallikrein (Homo sapiens, UniProt P03952); assay: Inhibition of human plasma kallikrein using H-(D)-Pro-Phe-Arg-pNA as substrate after 10 to 120 mins at 37 degC by spectrophotometric method; summary of the method: as §1
[5] = molecular target: Vitamin K-dependent protein C (Homo sapiens, UniProt P04070); assay: Inhibition of human activated protein C using pyroGlu-Pro-Arg-pNA as substrate after 10 to 120 mins at 37 degC by spectrophotometric method; summary of the method: as §1
Plasminogen = Plasminogen (Homo sapiens, UniProt P00747); assay: Inhibition of human plasmin using H-(D)-Val-Leu-LyspNA as substrate after 10 to 120 mins at 37 degC by spectrophotometric method; summary of the method: as §1
[6] = molecular target: Tissue-type plasminogen activator (Homo sapiens, UniProt P00750); assay: Inhibition of human tissue plasminogen activator using methylsulfonyl-D-cyclohexylalanyl-GlyArg-pNA as substrate after 10 to 120 mins at 37 degC by spectrophotometric method; summary of the method: as §1
[7] = molecular target: Urokinase-type plasminogen activator (Homo sapiens, UniProt P00749); assay: Inhibition of human urokinase using pyro-Glu-Gly-Arg-pNA as substrate after 10 to 120 mins at 37 degC by spectrophotometric method; summary of the method: as §1
[8] = Inhibition of human chymotrypsin using MeO-SucArg-Pro-Tyr-pNA as substrate after 10 to 120 mins at 37 degC by spectrophotometric method; summary of the method: as §1
[9] = Half life in Beagle dog at 0.21 mg/kg, iv administered as 10 mins infusion or 0.42 mg/kg, po via gavage administered as cassette dose by LC-MS/MS method; format: ADME, organism-based, Canis lupus familiaris; settings: in vivo
Summary of the method: (§2)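 Dog PK vehicles as footnoted: iv in 70% PEG 400/20% water/10% ethanol; po either 70% PEG 400/20% TPGS/10% ethanol or the same PEG 400/water/ethanol vehicle used for iv.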

[10] = Volume of distribution at steady state in Beagle dog at 0.21 mg/kg, iv administered as 10 mins infusion or 0.42 mg/kg, po via gavage administered as cassette dose by LC-MS/MS method; format: ADME, organism-based, Canis lupus familiaris; settings: in vivo, read-out: Vdss; summary of the method: as §2
Canis familiaris [11] = assay: Oral bioavailability in Beagle dog at 0.42 mg/kg administered via gavage as cassette dose by LC-MS/MS method; format: ADME, organism-based, Canis lupus familiaris; settings: in vivo; summary of the method: as §2
Canis familiaris [12] = assay: AUC in Beagle dog at 0.42 mg/kg, po administered via gavage as cassette dose by LC-MS/MS method; format: ADME, organism-based, Canis lupus familiaris; settings: in vivo; summary of the method: as §2
[13] = Half life in dog liver microsomes; format: ADME, Canis lupus familiaris, microsome

T1 sequence (P03951 19-387 limits assumed): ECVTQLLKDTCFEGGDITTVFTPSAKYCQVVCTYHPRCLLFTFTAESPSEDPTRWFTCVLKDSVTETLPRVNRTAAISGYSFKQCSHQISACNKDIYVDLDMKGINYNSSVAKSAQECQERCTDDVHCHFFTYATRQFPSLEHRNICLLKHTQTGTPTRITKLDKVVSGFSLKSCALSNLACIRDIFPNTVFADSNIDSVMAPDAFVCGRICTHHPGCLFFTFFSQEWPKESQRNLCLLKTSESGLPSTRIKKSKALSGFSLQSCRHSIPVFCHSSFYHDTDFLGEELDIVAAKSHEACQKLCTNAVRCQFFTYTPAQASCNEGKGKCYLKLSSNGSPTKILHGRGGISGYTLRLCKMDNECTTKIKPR
T1 sequence (P03951 388-625 limits assumed): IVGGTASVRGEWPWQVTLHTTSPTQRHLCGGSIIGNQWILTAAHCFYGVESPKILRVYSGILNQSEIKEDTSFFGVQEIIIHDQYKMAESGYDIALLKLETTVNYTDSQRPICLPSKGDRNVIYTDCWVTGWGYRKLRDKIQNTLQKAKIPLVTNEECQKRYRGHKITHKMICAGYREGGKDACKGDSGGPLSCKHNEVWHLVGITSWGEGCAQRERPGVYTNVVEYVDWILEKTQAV
Sequence of Vitamin K-dependent protein C (P04070 43-197 limits assumed): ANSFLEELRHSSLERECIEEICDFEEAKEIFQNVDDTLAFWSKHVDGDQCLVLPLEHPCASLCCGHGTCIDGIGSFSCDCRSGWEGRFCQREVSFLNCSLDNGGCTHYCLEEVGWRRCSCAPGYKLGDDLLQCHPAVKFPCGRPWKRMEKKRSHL
Sequence of Vitamin K-dependent protein C (P04070 212-461 limits assumed): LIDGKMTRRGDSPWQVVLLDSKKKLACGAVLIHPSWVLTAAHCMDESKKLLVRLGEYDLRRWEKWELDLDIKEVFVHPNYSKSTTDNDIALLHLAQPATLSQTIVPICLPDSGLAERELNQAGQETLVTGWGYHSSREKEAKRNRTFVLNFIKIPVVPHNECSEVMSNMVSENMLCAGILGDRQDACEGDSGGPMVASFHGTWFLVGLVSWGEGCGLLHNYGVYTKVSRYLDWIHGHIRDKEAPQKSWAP
Sequence of Plasma kallikrein (P03952 20-390 limits assumed): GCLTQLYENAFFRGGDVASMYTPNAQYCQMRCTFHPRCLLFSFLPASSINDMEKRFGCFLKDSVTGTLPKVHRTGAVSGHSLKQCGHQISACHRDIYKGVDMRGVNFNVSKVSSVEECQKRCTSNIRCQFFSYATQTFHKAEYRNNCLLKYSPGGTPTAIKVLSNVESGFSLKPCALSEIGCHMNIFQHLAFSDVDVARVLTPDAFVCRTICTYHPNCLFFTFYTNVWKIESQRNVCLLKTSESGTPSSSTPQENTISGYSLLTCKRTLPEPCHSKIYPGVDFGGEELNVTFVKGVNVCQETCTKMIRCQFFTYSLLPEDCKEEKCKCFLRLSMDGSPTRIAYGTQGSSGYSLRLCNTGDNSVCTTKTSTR
Sequence of Plasma kallikrein (P03952 391-638 limits assumed): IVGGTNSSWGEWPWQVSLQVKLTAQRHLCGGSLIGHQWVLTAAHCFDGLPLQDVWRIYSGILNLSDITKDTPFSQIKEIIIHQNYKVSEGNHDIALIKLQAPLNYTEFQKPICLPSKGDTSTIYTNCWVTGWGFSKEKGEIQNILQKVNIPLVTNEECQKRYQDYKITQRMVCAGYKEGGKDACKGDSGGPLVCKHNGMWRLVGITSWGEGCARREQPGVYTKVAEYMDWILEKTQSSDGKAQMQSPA
Sequence of Tissue-type plasminogen activator (P00750 whole entry): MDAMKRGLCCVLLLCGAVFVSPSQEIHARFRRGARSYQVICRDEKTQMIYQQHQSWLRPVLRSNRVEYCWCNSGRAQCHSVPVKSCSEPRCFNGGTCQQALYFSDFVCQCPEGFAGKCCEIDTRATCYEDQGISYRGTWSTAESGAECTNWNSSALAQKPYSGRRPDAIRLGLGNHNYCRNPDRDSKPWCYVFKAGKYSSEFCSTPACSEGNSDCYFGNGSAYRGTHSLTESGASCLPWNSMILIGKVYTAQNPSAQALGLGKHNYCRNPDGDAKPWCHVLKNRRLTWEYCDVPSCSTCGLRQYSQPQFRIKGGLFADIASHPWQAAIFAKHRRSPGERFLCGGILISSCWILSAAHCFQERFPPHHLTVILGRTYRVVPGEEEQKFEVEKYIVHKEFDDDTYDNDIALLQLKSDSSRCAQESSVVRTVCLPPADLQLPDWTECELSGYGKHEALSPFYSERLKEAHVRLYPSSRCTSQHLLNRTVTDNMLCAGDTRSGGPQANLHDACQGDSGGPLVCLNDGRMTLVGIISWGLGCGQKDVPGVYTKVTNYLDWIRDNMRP
Sequence of Coagulation factor X (P00742 41-179 limits assumed): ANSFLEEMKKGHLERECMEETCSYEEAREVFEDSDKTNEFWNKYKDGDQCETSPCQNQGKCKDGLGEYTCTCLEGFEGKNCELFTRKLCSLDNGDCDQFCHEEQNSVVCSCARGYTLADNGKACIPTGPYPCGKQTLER
Sequence of Coagulation factor X (P00742 235-488 limits assumed): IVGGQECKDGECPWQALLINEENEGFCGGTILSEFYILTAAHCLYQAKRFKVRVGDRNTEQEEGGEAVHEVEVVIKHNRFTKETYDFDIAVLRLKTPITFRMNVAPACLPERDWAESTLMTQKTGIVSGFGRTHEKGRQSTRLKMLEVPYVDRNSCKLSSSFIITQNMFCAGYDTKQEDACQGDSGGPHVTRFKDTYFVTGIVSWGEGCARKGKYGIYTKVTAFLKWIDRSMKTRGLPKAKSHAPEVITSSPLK
Sequence of Coagulation factor IX (P00740 47-191 limits assumed): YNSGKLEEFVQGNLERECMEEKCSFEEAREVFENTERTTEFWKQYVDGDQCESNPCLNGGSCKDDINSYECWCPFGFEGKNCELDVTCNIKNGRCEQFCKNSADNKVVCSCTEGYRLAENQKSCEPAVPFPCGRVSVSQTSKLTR
Sequence of Coagulation factor IX (P00740 227-461 limits assumed): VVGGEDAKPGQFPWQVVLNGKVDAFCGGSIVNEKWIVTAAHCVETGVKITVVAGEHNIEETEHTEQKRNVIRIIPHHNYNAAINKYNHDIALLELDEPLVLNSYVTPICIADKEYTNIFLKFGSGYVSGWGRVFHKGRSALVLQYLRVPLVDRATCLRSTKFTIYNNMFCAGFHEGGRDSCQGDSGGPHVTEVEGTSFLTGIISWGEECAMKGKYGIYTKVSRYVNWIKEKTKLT
Sequence of Plasminogen (P00747 97-580 limits assumed): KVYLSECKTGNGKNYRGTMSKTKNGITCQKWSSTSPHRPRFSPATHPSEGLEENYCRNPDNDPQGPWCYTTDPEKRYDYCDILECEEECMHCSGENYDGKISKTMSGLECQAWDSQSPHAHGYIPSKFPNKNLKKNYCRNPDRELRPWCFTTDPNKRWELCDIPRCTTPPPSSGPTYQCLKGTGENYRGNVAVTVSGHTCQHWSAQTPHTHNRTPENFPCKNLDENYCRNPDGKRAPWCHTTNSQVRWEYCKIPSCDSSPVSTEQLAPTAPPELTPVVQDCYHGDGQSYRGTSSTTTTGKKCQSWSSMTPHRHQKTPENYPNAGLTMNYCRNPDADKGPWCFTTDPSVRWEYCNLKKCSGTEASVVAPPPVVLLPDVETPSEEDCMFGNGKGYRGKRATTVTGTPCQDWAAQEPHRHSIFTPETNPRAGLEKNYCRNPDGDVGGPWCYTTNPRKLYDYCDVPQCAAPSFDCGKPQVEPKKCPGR
Sequence of Plasminogen (P00747 581-810 limits assumed): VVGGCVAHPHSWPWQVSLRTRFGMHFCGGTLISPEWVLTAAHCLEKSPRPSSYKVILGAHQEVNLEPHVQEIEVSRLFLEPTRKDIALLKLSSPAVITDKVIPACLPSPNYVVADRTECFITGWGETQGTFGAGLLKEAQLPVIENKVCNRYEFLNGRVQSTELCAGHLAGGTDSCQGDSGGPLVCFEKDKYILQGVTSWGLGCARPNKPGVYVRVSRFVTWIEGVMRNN

SMILES | Ki (Coagulation factor XI [1]) | EC1.5 (Plasma) | half-life [2] | also measured
COC(=O)Nc1ccc2c(c1)NC(=O)OCCCC[C@H](NC(=O)/C=C/c1cc(Cl)ccc1-n1cnnn1)c1nc-2c[nH]1 | 3.8 nM | 0.86 µM | 1.03 h | –
C=CC[C@H](NC(=O)/C=C/c1cc(Cl)ccc1-n1cnnn1)c1nc(-c2ccc(NC(=O)OC)cc2NC(=O)CC)c[nH]1 | 27 nM | 21 µM | 0.2 h | –
COC(=O)Nc1ccc2c(c1)CCCCCCC[C@H](NC(=O)/C=C/c1cc(Cl)ccc1-n1cnnn1)c1nc-2c[nH]1 | 600 nM | – | – | –
COC(=O)Nc1ccc2c(c1)CCCCCCC[C@H](NC(=O)/C=C/c1cc(Cl)ccc1-n1cnnn1)c1nc-2c(Cl)[nH]1 | 68 nM | 34 µM | – | –
COC(=O)Nc1ccc2c(c1)OCCC/C=C/C[C@H](NC(=O)/C=C/c1cc(Cl)ccc1-n1cnnn1)c1nc-2c[nH]1 | 3920 nM | – | – | –
COC(=O)Nc1ccc2c(c1)NCCC/C=C/C[C@H](NC(=O)/C=C/c1cc(Cl)ccc1-n1cnnn1)c1nc-2c[nH]1 | 514 nM | – | 0.283 h | –
COC(=O)Nc1ccc2c(c1)NC(=O)OC/C=C/C[C@H](NC(=O)/C=C/c1cc(Cl)ccc1-n1cnnn1)c1nc-2c[nH]1 | 0.88 nM | 0.45 µM | 1.15 h | –
COC(=O)Nc1ccc2c(c1)CCCC/C=C/C[C@H](NC(=O)/C=C/c1cc(Cl)ccc1-n1cnnn1)c1nc-2c[nH]1 | 184 nM | >40 µM | – | –
COC(=O)Nc1ccc2c(c1)CCCCCC[C@H](NC(=O)/C=C/c1cc(Cl)ccc1-n1cnnn1)c1nc-2c(Cl)[nH]1 | 42 nM | 27 µM | – | –
COC(=O)Nc1ccc2c(c1)NC(=O)CCCCC[C@H](NC(=O)/C=C/c1cc(Cl)ccc1-n1cnnn1)c1nc-2c(Cl)[nH]1 | 0.47 nM | 0.92 µM | 1.43 h | –
COC(=O)Nc1ccc2c(c1)OCCCCC[C@H](NC(=O)/C=C/c1cc(Cl)ccc1-n1cnnn1)c1nc-2c[nH]1 | – | – | – | Ki (Coagulation factor XI [3]): 420 nM
COC(=O)Nc1ccc(-c2nc([C@H](Cc3ccccc3)NC(=O)/C=C/c3cc(Cl)ccc3-n3cnnn3)[nH]c2Cl)cc1 | 5.8 nM | 5.3 µM | – | Ki (Coagulation factor VII): > 13400 nM; Ki (Coagulation factor IX): > 27100 nM; Ki (Coagulation factor X): > 13300 nM; Ki (Coagulation factor XII): > 3050 nM; Ki (Prothrombin): > 11500 nM; Ki [4]: > 10000 nM; Ki (Plasma kallikrein): 519 nM; Ki [5]: > 21500 nM; Ki (Plasminogen): > 15200 nM; Ki [6]: > 6150 nM; Ki [7]: > 15100 nM; Ki [8]: > 4530 nM
COC(=O)Nc1ccc2c(c1)NC(=O)C/C=C/C[C@H](NC(=O)/C=C/c1cc(Cl)ccc1-n1cnnn1)c1nc-2c[nH]1 | 264 nM | >40 µM | – | –
COC(=O)Nc1ccc2c(c1)CCCCCC[C@H](NC(=O)/C=C/c1cc(Cl)ccc1-n1cnnn1)c1nc-2c[nH]1 | 87 nM | >40 µM | – | half-life [9]: 3.2 h; Vd [10]: 0.7 L/kg; F (Canis familiaris [11]): 12%; AUC (Canis familiaris [12]): 0.458 µM·h; half-life [13]: > 2 h
COC(=O)Nc1ccc2c(c1)NC(=O)CC/C=C/C[C@H](NC(=O)/C=C/c1cc(Cl)ccc1-n1cnnn1)c1nc-2c(Cl)[nH]1 | 0.03 nM | 0.28 µM | 0.967 h | –
COC(=O)Nc1ccc2c(c1)OCCCCCC[C@H](NC(=O)/C=C/c1cc(Cl)ccc1-n1cnnn1)c1nc-2c(Cl)[nH]1 | 76 nM | >40 µM | – | –
COC(=O)Nc1ccc2c(c1)NC(=O)CC/C=C\C[C@H](NC(=O)/C=C/c1cc(Cl)ccc1-n1cnnn1)c1nc-2c[nH]1 | – | 12 µM | – | –
